This is a sample that favours compounds with a hit; in the whole collection about 1.9% have one here.
NPY-Y1 antag = NPY-Y1 receptor antagonists, primary screen, cell-based; Neuropeptide Y receptor type 1 (Homo sapiens), P25929; HEK293-CNG Y1 cells, membrane potential fluorescence; NPY at EC95, then isoproterenol; inhibition, % at 3.6 µM; 200,000 tested, 1% active;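 active = inhibition above the campaign mean inhibition of all tested compounds plus 3 SD, cut at about 20% in these data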
Target sequence (P25929 whole entry, looked up): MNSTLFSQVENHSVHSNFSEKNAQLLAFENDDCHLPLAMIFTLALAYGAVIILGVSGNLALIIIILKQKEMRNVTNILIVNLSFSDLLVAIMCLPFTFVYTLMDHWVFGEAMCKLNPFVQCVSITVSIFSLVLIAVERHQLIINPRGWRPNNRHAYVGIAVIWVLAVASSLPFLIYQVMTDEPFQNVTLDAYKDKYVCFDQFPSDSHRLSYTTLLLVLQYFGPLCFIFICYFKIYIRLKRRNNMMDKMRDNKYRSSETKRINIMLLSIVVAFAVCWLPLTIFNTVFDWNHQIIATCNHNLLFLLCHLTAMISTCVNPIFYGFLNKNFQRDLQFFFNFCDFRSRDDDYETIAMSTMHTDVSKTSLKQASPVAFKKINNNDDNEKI
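Assay system: HEK293 Y1/CNG channel cell line; Doses: single compound dose of 3.6 µM, 0.4% DMSO; Timing: dye 3 h, compound 60 min room temperature, stimulation 45 min; Technique: Membrane-potential fluorescent dye readout; Measure: % inhibition of NPY effect.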
NPY-Y2 PAM-ag = NPY-Y2 potentiators or agonists, primary screen, cell-based; activation, % at 3.6 µM; Neuropeptide Y receptor type 2 (Homo sapiens), P49146; 220,000 tested, 0.45% active; cells expressing NPY-Y2, potentiator/agonist read-out; in the data active = activation above about 27%;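 also: cells stimulated with NPY near EC25 plus isoproterenol at EC100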
NPY-Y2 antag = NPY-Y2 receptor antagonists, primary screen, cell-based; NPY-Y2 expressing cells, antagonist mode; inhibition, % at 2.7 µM; 140,000 tested, 0.99% active
NPY-Y1 PAM-ag = NPY-Y1 receptor potentiators or agonists, primary screen, cell-based | Neuropeptide Y receptor type 1 (Homo sapiens), P25929 | NPY-Y1 expressing cells, potentiator/agonist activation | activation, % at 3.6 µM | 220,000 tested, 0.37% active | AID 1304, 2008; in the data active = activation above about 33%, passing the limit was not always enough;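 also: cells stimulated with NPY at EC10 then isoproterenol at EC100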
NPY1 antag conf = NPY-Y1 receptor antagonists, retest of hits, confirmation, HEK293-CNG cells, membrane potential fluorescence, triplicate. shares compounds with NPY-Y1 antag. cAMP; NPY challenge against isoproterenol-raised cAMP. inhibition, % at 3.6 µM. 1,200 tested, 21% active; in the data active = inhibition above about 20%
NPY2 antag ctr = NPY-Y2 receptor antagonists, selectivity check, confirmation, counter-screen for NPY-Y1 antagonist project, HEK293-CNG cells, membrane potential fluorescence, triplicate; shares compounds with NPY-Y1 antag; AID 1255, 2008; inhibition, % at 3.6 µM; antagonism; cells given NPY, then isoproterenol; 1,200 tested, 28% active
Of the large screens only hits and unclear results are named; the others gave an inactive call (follow-up assays come after a bar, where shown). Rule as the data show it, unless noted: active = inhibition above about 17%; inactive = the rest.

C=CCNC(=S)N/N=C/c1ccc(C(C)(C)C)cc1	NPY-Y1 antag 23 (no result: NPY-Y2 antag) | NPY1 antag conf inactive | NPY2 antag ctr inactive
CCCCn1nc(C(=O)Nc2cc(S(=O)(=O)N(C)C)ccc2C)c2ccccc2c1=O	none (no result: NPY-Y1 antag, NPY-Y2 antag)
CCOC(=O)c1c(NC(=O)C2COc3ccccc3O2)sc2c1CCN(Cc1ccccc1)C2 (centres undefined)	NPY-Y1 antag 22 | NPY1 antag conf 23 | NPY2 antag ctr 20
Cc1ccc(N(C(=O)c2ccccn2)C2(C(=O)NC3CCCC3)CCCCC2)cc1	none
CCOC(=O)c1c(-c2ccccc2)csc1NC(=O)CSc1nc(C)cc(C)n1	NPY-Y1 antag 20 | NPY1 antag conf inactive | NPY2 antag ctr inactive
COc1ccc(CN(C(=S)Nc2ccccc2)C2CC(=O)N(c3ccc(F)cc3)C2=O)cc1 (centres undefined)	none
COc1ccc(CN2C(=O)c3ccccc3C2C(=O)NC2CCC(C)CC2)c(OC)c1 (centres undefined)	NPY-Y1 antag 23 (no result: NPY-Y2 antag) | NPY1 antag conf inactive | NPY2 antag ctr inactive
CC(C)CC1(C)NC(=O)N(CC(=O)Nc2cccc(S(=O)(=O)N(C)c3ccccc3)c2)C1=O (centres undefined)	NPY-Y1 antag 50.7 (no result: NPY-Y2 antag) | NPY1 antag conf 45.9 | NPY2 antag ctr 50.5
COc1ccc(-n2nnc3c(=O)n(Cc4cc(C)ccc4C)cnc32)cc1	none
CCCCN(CC)CCCNC(=O)c1cn(CC)c2ccc(S(=O)(=O)N3CCc4ccccc4C3)cc2c1=O	NPY-Y1 antag 21.9 (no result: NPY-Y2 antag) | NPY1 antag conf inactive | NPY2 antag ctr 29.4
CSc1ccccc1NC(=O)CSCc1ccc(Br)cc1	NPY-Y1 antag 27 | NPY1 antag conf inactive | NPY2 antag ctr inactive
CC(=O)Nc1ccccc1-c1nc2ccccc2nc1OCC(=O)c1ccc2ccccc2c1	NPY-Y1 antag 21 | NPY1 antag conf inactive | NPY2 antag ctr inactive
COc1cccc(-c2cc(C(=O)Nc3nc4ccccc4s3)c3ccccc3n2)c1	NPY-Y1 antag 31 | NPY1 antag conf 26 | NPY2 antag ctr 38
CCOc1ccccc1CN1CCC(CO)(CCOc2ccccc2)CC1	NPY-Y1 antag 31.4 (no result: NPY-Y2 antag) | NPY1 antag conf inactive | NPY2 antag ctr inactive
CCC(=O)N(CCC(Cc1ccccc1)c1ccco1)Cc1ccco1 (centres undefined)	NPY-Y1 antag 42 (no result: NPY-Y2 antag) | NPY1 antag conf inactive | NPY2 antag ctr inactive
CC1CN(C(=O)/C(C#N)=C2\N=C(NC(=O)c3ccc(F)cc3)c3ccccc32)CC(C)O1 (centres undefined)	none (no result: NPY-Y1 antag, NPY-Y2 antag)
CCCCNC(=O)Nc1nnc(C(C)(C)C)s1	none (no result: NPY-Y1 antag, NPY-Y2 antag)
CCOC(=O)N1CCN(C(=O)c2ccc3c(=O)n(Cc4ccccc4OC)c(=S)[nH]c3c2)CC1	NPY-Y1 antag 22 | NPY1 antag conf inactive | NPY2 antag ctr inactive
CSc1ccccc1C(=O)NCCOc1cccc(C)c1	none (no result: NPY-Y2 antag)
CCCSc1nc(-n2ncc(C#N)c2N)c2c3c(sc2n1)CCC(C)C3 (centres undefined)	NPY-Y1 antag 21 | NPY1 antag conf inactive | NPY2 antag ctr inactive
CCc1ccccc1NC(=S)/N=C(\N)Nc1nc(C)c2cc(C)ccc2n1	none
Cc1cc(S(=O)(=O)N2CCN(c3c(C)cccc3C)CC2)ccc1F	NPY-Y1 antag 21 | NPY1 antag conf inactive | NPY2 antag ctr inactive
Cc1nc(NCCc2ccccc2F)c(C#N)c(C)c1[N+](=O)[O-]	NPY-Y1 antag 29.2 | NPY1 antag conf inactive | NPY2 antag ctr inactive
Cc1ccc(CNC(=O)CCc2nc(-c3cccs3)no2)cc1	NPY-Y1 antag 21 | NPY1 antag conf inactive | NPY2 antag ctr inactive
N=C(SC1CC(=O)N(c2ccc(F)cc2)C1=O)N1N=C(c2ccccc2)CC1c1ccccc1 (centres undefined)	none (no result: NPY-Y2 antag)
CN1c2ccccc2-c2nc3ccccc3n2C1c1ccccn1 (centres undefined)	none
CCCC(NCC(O)COc1ccc(-c2ccccc2)cc1)c1ccccc1 (centres undefined)	none (no result: NPY-Y2 antag)
COc1ccc(-c2cc(-c3n[nH]c(=S)n3-c3cccc4ccccc34)[nH]n2)cc1	NPY-Y1 antag 54.6 (no result: NPY-Y2 antag) | NPY1 antag conf 85.2 | NPY2 antag ctr 101.1
CN(C)CC(=O)c1ccc(-c2ccccc2)cc1	NPY-Y1 antag 20.4 | NPY1 antag conf inactive | NPY2 antag ctr inactive
COc1ccc(C)cc1N(C(=O)c1ccc(F)cc1)c1nc2ccccc2s1	NPY-Y1 antag 22 | NPY1 antag conf inactive | NPY2 antag ctr inactive
CCN(Cc1ccccc1)C(c1cccc(C#N)c1)c1nnnn1C(C)(C)C (centres undefined)	NPY-Y1 antag 33 | NPY1 antag conf inactive | NPY2 antag ctr inactive
O=C(CSc1nnc(Cc2ccccc2)n1Cc1ccco1)NC12CC3CC(CC(C3)C1)C2	NPY-Y1 antag 23 | NPY1 antag conf inactive | NPY2 antag ctr inactive
CC(C)COCC(CN(Cc1ccccc1)c1ccccc1)N1CCCC1 (centres undefined)	NPY-Y1 antag 30.8 (no result: NPY-Y2 antag) | NPY1 antag conf inactive | NPY2 antag ctr inactive
O=C(/C(=N\Nc1ccc(Br)cc1)Sc1nnnn1-c1ccccc1)c1ccccc1	none
O=S(=O)(Nc1ncccn1)c1ccc(NC(=S)Nc2ccccc2Cl)cc1	none (no result: NPY-Y1 antag, NPY-Y2 antag)
N#Cc1c(Oc2ccc3ccccc3c2)sc(C(=O)c2ccccc2)c1N	none
Cc1ccc(C(=O)c2cc([N+](=O)[O-])ccc2N2CCOCC2)c(C)c1	NPY-Y1 antag 33.9 | NPY1 antag conf inactive | NPY2 antag ctr 21.9
CN(C)C(=O)COC(=O)c1cccc(CN2C(=O)c3ccccc3C2=O)c1	none (no result: NPY-Y2 antag)
CCO[C@@H]1OC(C(=O)O)=C[C@H](c2ccc3c(c2)OCO3)[C@H]1CCCO	none (no result: NPY-Y2 antag)
CCCCNC(=S)N(C)/N=C/c1ccc2c(c1)OCO2	NPY-Y1 antag 22 | NPY1 antag conf inactive | NPY2 antag ctr inactive
COc1ccc(C(=O)CSc2ccc(-c3ccc(C)cc3)nn2)cc1	NPY-Y1 antag 25 | NPY1 antag conf inactive | NPY2 antag ctr inactive
c1ccc(Oc2cc(-c3ccccc3)nc(-c3ccccc3)n2)cc1	none
CCCCNCC(O)(c1ccc(Cl)cc1)c1ccc(Cl)cc1	NPY-Y1 antag 26 (no result: NPY-Y2 antag) | NPY1 antag conf inactive | NPY2 antag ctr 17
Cc1ccc(NC(=O)CSc2nc3ccccc3c(=O)n2CCCN2CCCCC2)cc1Cl	NPY-Y1 antag 22.8 (no result: NPY-Y2 antag) | NPY1 antag conf 45.0 | NPY2 antag ctr 55.1
CCOc1ccccc1NC(=S)N(Cc1cc2ccc(C)cc2[nH]c1=O)CC1CCCN1CC (centres undefined)	none
CCOCCCn1c(C)nc2c(c1=O)c1nc3ccccc3nc1n2-c1ccc2c(c1)OCCO2	none (no result: NPY-Y1 antag, NPY-Y2 antag)
O=C(CCCOc1ccc(Cl)cc1Cl)N1CCN(c2ccccn2)CC1	NPY-Y1 antag 24.2 | NPY1 antag conf inactive | NPY2 antag ctr inactive
CC(C)NC(=O)c1onc(CSc2ccc(Cl)cc2)c1C(=O)O	none
COc1nc(OC)nc(N2CCC(C(=O)Nc3cccc4ccccc34)CC2)n1	NPY-Y1 antag 35 | NPY1 antag conf inactive | NPY2 antag ctr inactive
Cc1ccc(Nc2nc(-c3c(C)nc4ncccn34)cs2)cc1	NPY-Y1 antag 24.1 | NPY1 antag conf inactive | NPY2 antag ctr inactive
